Columns and labels:
[1] = Potentiation of 0.02 uM doxorubicin-induced cytotoxicity in human HL60/MDR cells assessed as viable cells at 25 uM after 48 hrs by WST assay relative to control; format: functional
[2] = Cytotoxicity against human HL60/MDR cells assessed as viable cells at 25 uM after 48 hrs by WST assay; format: functional; conditions: for viability at 25 µM: Homo sapiens, HL60/MDR, 48 h, read-out: Activity
[3] = Potentiation of 0.2 uM doxorubicin-induced cytotoxicity in human HL60/MDR cells assessed as viable cells at 25 uM after 48 hrs by WST assay relative to control; format: functional
[4] = Potentiation of 0.6 uM doxorubicin-induced cytotoxicity in human HL60/MDR cells assessed as viable cells at 25 uM after 48 hrs by WST assay relative to control; format: functional
[5] = Cell cycle arrest in human HL60/MDR cells assessed as accumulation at G2/M phase at 0.2 uM after 48 hrs by flow cytometry (reference value: 11.3 %); format: functional, cell-based
Method in brief: (§1)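 HL60/MDR cells (about 5 × 10^5 cells/mL) exposed 48 h under standard culture to doxorubicin (0.2 and/or 0.02 μM) or lignan (25 μM) alone; DMSO-treated control. Cells fixed in 70% ethanol 30 min at room temperature, RNase A (17 μg/mL) 37 °C 30 min, PI (3 μg/mL) 10 min dark; DNA content by flow cytometry, FL3 (620 nm), 10 000–20 000 events.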

[6] = Cell cycle arrest in human HL60/MDR cells assessed as accumulation at G2/M phase at 0.02 uM after 48 hrs by flow cytometry (reference value: 11.3 %); format: functional, cell-based; method in brief: as §1
[7] = Cell cycle arrest in human HL60/MDR cells assessed as accumulation at S phase at 0.2 uM after 48 hrs by flow cytometry (reference value: 29.9 %); format: functional, cell-based; method in brief: as §1
[8] = Cytotoxicity against human HL60/MDR cells assessed as viable cells at 0.6 uM after 48 hrs by WST assay; format: functional; conditions: read-out: Activity
Method in brief: (§2)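 Doxorubicin-resistant HL60/MDR cells seeded at 5 × 10^4 cells/mL and held 48 h at 37 °C with doxorubicin (0.02, 0.2, 0.6 μM) alone or plus modulator (25 μM). WST-1 (1 mM) with 0.2 mM MMPM then added for 4 h; absorbance at 450 nm. Viability given as % of untreated cells; two independent experiments, each in triplicate.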

[9] = Cytotoxicity against human HL60/MDR cells assessed as viable cells at 0.2 uM after 48 hrs by WST assay; format: functional; conditions: read-out: Activity; method in brief: as §2
[10] = Cell cycle arrest in human HL60/MDR cells assessed as accumulation at S phase at 0.02 uM after 48 hrs by flow cytometry (reference value: 29.9 %); format: functional, cell-based; method in brief: as §1
[11] = Cell cycle arrest in human HL60/MDR cells assessed as accumulation at G1 phase at 0.2 uM after 48 hrs by flow cytometry (reference value: 59.0 %); format: functional, cell-based; conditions: in the assay text read “G2/M phase” for “G1 phase”; method in brief: as §1
[12] = Cytotoxicity against human HL60/MDR cells assessed as viable cells at 0.02 uM after 48 hrs by WST assay; format: functional; conditions: read-out: Activity; method in brief: as §2
[13] = Cell cycle arrest in human HL60/MDR cells assessed as accumulation at G1 phase at 0.02 uM after 48 hrs by flow cytometry (reference value: 59.0 %); format: functional, cell-based; method in brief: as §1
[14] = Potentiation of doxorubicin-induced cell cycle arrest in human HL60/MDR cells assessed as accumulation at G1 phase at 25 uM after 48 hrs by flow cytometry (reference value: 59.0 %); format: functional
[15] = Potentiation of doxorubicin-induced cell cycle arrest in human HL60/MDR cells assessed as accumulation at G2/M phase at 25 uM after 48 hrs by flow cytometry (reference value: 59.0 %); format: functional
[16] = Potentiation of doxorubicin-induced cell cycle arrest in human HL60/MDR cells assessed as accumulation at S phase at 25 uM after 48 hrs by flow cytometry (reference value: 59.0 %); format: functional
[17] = Cell cycle arrest in human HL60/MDR cells assessed as accumulation at G2/M phase at 25 uM after 48 hrs by flow cytometry (reference value: 11.3 %); format: functional, cell-based; method in brief: as §1
[18] = Cell cycle arrest in human HL60/MDR cells assessed as accumulation at S phase at 25 uM after 48 hrs by flow cytometry (reference value: 29.9 %); format: functional, cell-based; method in brief: as §1
[19] = Cell cycle arrest in human HL60/MDR cells assessed as accumulation at G1 phase at 25 uM after 48 hrs by flow cytometry (reference value: 59.0 %); format: functional, cell-based; method in brief: as §1

With `COc1cc2c(c(OC)c1OC)-c1c(cc3c(c1OC)OCO3)C[C@@H](C)[C@@H](C)C2` (single isomer, unassigned; atropisomer 2) [KADSURANIN] the Activity [1] was 100%, the viability at 25 µM [2] was 106% and the Activity [3] was 97%. It also gave an Activity [4] of 81%.
With `COc1cc2c(c(OC)c1OC)-c1c(cc3c(c1OC)OCO3)C[C@H](C)[C@H](C)C2` (single isomer, unassigned; atropisomer 1) [WUWEIZISU B] the Activity [1] was 94%, the Activity [2] was 102% and the Activity [3] was 66%. The Activity [4] was 38%.
With `COc1cc2c(c(OC)c1OC)-c1c(cc3c(c1OC)OCO3)CC(C)C(C)C2` (racemic) [SCHISANDRIN B] the Activity [1] was 117%, the viability at 25 µM [2] was 88% and the Activity [3] was 41%. It also gave an Activity [4] of 36%.
In the case of `COc1cccc2c1C(=O)c1c(O)c3c(c(O)c1C2=O)C[C@@](O)(C(=O)CO)C[C@@H]3O[C@H]1C[C@H](N)[C@H](O)[C@H](C)O1` [DOXORUBICIN], the Activity [5] is reported as 52%, the Activity [6] is reported as 16% and the Activity [7] is reported as 11%. It also gave a viability at 0.6 µM [8] of 91%, a viability at 0.2 µM [9] of 83% and an Activity [10] of 28.3%. It also gave an Activity [11] of 36.9%, a viability at 0.02 µM [12] of 109% and an Activity [13] of 55.8%.
`COc1cc2c(c(OC)c1OC)-c1c(cc(OC)c(OC)c1OC)C[C@H](C)[C@H](C)C2` [SCHISANDRIN A] showed an Activity [14] of 21.2%, an Activity [1] of 106% and an Activity [2] of 92%. For the same molecule, the Activity [3] was 52%, the Activity [15] was 67.9% and the Activity [4] was 43%. It also gave an Activity [16] of 10.9%.
With `COc1cc2c(c(OC)c1OC)-c1c(cc(OC)c(OC)c1OC)C[C@H](C)[C@H](C)C2` (single isomer, unassigned; atropisomer 1) [SCHISANDRIN A] the Activity [1] was 108%, the Activity [2] was 144% and the Activity [3] was 48%. It also gave an Activity [4] of 39%.
For `COc1cc2c(c(OC)c1OC)-c1c(cc(OC)c(OC)c1OC)C[C@H](C)[C@H](C)C2`, the Activity [17] was 12.1%, the Activity [18] was 30.5% and the Activity [19] was 57.3%.
In the case of `COc1cc2c(c(OC)c1OC)-c1c(cc3c(c1OC)OCO3)C[C@H](C)[C@H](C)C2` [WUWEIZISU B], the Activity [14] is reported as 40.4%, the Activity [1] is reported as 121% and the Activity [2] is reported as 128%. The Activity [3] was 42%, the Activity [15] was 36.9% and the Activity [4] was 39%. The Activity [16] was 22.7%.
In the case of `COc1cc2c(c(OC)c1OC)-c1c(cc3c(c1OC)OCO3)C[C@H](C)[C@H](C)C2`, the Activity [17] is reported as 8.8%, the Activity [18] is reported as 26.4% and the Activity [19] is reported as 64.8%.

Reference: ChEMBL document CHEMBL3351498, “Identification of key structural characteristics of Schisandra chinensis lignans involved in P-glycoprotein inhibition” (2014)
